Test results: ChEMBL document CHEMBL1135916, “Design, synthesis, and structure-activity relationship of pyridyl imidazolidinones: a novel class of potent and selective human enterovirus 71 inhibitors” (J Med Chem, 2002)
“And” between values parts separate entries of the source, which are not always exact repeats. Equal entries are not always repeated.

Tests used:
[1] = Cytotoxicity against human normal skin fibroblast (D551) cells; type: cell-based
Summary of the method: (§1)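 Test compound at various concentrations added to D551 (human normal skin fibroblast), WI38 (human normal lung fibroblast) or RD cells; incubated 96 h at 37 °C; cells harvested and viable cells counted by trypan blue staining. Triplicate, at least twice.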

Enterovirus A71 = test: Inhibition concentration against EV-71; type: functional, organism-based
[2] = (§2) Cytotoxicity against human rhabdomyosarcoma (RD) cells; type: functional; summary of the method: as §1
[3] = Cytotoxicity against human normal skin fibroblast (W138) cells; type: cell-based; summary of the method: as §1
[4] = Selectivity index (D551/EV71) of the compound; type: functional
[5] = Selectivity index (RD/EV71) of the compound; type: functional
[6] = Selectivity index (W138/EV71) of the compound; type: functional
[7] = as §2; type: functional; remark: listed apart in the source
[8] = D551 normal skin fibroblast cells
[9] = W138 normal skin fibroblast cells

Compound	IC50 (Enterovirus A71; Enterovirus A) [µM]	CC50 ([7]; Homo sapiens, RD) [µM]	also measured
COc1ccc(OCCCCCCN2CCN(c3ccncc3)C2=O)cc1	5.43		CC50 [2]: > 25 µM
CSc1ccc(OCCCCCCN2CCN(c3ccnc(Cl)c3)C2=O)cc1	> 25	> 25	
O=C1N(CCCCCCOc2c(Cl)cccc2Cl)CCN1c1ccncc1	> 25	> 25	
O=C1N(CCCCCCOc2ccc(Br)cc2)CCN1c1ccccc1	10.6	> 25	
O=C1N(CCCCCOc2ccc(-c3ccc([N+](=O)[O-])cc3)cc2)CCN1c1ccncc1 [listing 1 of 2 here]			Selectivity index [4]: > 169 and 200; Selectivity index [5]: > 76; Selectivity index [6]: > 169 and 212
O=C1N(CCCCCCOc2ccc(C(F)(F)F)cc2)CCN1c1ccccc1	12	> 25	
O=C1N(CCCCCCOc2cccc(Br)c2)CCN1c1ccncc1	> 25	> 25	
O=C1N(CCCCCCOc2ccc(Br)cc2)CCN1c1ccnc(Cl)c1	> 25	> 25	
O=C1N(CCCCCOc2ccc(-c3ccc(Cl)cc3)cc2)CCN1c1ccncc1 [listing 1 of 2 here]			CC50 [1]: 13 µM; CC50 [7]: 12.5 µM; CC50 [3]: 48 µM
O=C1N(CCCCCCCOc2ccc(Br)cc2)CCN1c1ccncc1	0.56	> 25	
O=C1N(CCCCCOc2ccc(-c3ccc([N+](=O)[O-])cc3)cc2)CCN1c1ccncc1 [listing 2 of 2 here]			CC50 [1]: 66 µM; IC50 (Enterovirus A71): 0.33 µM; CC50 [3]: 70 µM
O=C1N(CCCCCCOc2ccc(Cl)cc2)CCN1c1cccnc1	2.52	> 25	
O=C1N(CCCCCCCOc2ccc(Br)cc2)CCN1c1ccncn1	> 25	> 25	
CSc1ccc(OCCCCCCN2CCN(c3ccncc3)C2=O)cc1	4.96		CC50 [2]: > 25 µM
CC(C)(C)c1ccc(OCCCCCCN2CCN(c3cccnc3)C2=O)cc1	> 25	> 25	

The remaining molecules from weak to strong by IC50 (Enterovirus A71; Enterovirus A), led by results:

IC50 (Enterovirus A71; Enterovirus A) [µM]	Compound	CC50 ([7]; Homo sapiens, RD) [µM]	also measured
9.33	O=C1N(CCCCCCOc2ccc(F)cc2)CCN1c1cccnc1	> 25	
4.65	O=C1N(CCCCCOc2ccc(Cl)cc2)CCN1c1cccnc1	> 25	
3.01	O=C1N(CCCCCCOc2ccc(F)cc2)CCN1c1ccncc1		CC50 [2]: > 25 µM
2.07	O=C1N(CCCCCCOc2ccc(Br)cc2)CCN1c1cccnc1	> 25	
1.5	O=C1N(CCCCCCOc2ccc(Cl)cc2)CCN1c1ccncc1	> 25	
1.43	O=C1N(CCCCCCCOc2ccc(Cl)cc2)CCN1c1cccnc1	> 25	
0.66	O=C1N(CCCCCCCOc2ccc(Cl)cc2)CCN1c1ccncc1	> 25	
0.5	O=C1N(CCCCCOc2ccc(Br)cc2)CCN1c1ccncc1		CC50 [1, 8]: 50 µM; CC50 [2]: > 25 µM; CC50 [3, 9]: 65 µM; Selectivity index [4]: 100; Selectivity index [5]: > 50; Selectivity index [6]: 130
0.34	COc1ccc(-c2ccc(OCCCCCN3CCN(c4ccncc4)C3=O)cc2)cc1	> 25	CC50 [1, 8]: > 100 µM; CC50 [3, 9]: > 100 µM; Selectivity index [4]: > 294; Selectivity index [5]: > 74; Selectivity index [6]: > 294
0.14	O=C1N(CCCCCOc2ccc(-c3ccc(Br)cc3)cc2)CCN1c1ccncc1	> 25	CC50 [1, 8]: > 100 µM; CC50 [3, 9]: > 100 µM; Selectivity index [4]: > 714; Selectivity index [5]: > 179; Selectivity index [6]: > 714
0.06	O=C1N(CCCCCOc2ccc(-c3ccc(Cl)cc3)cc2)CCN1c1ccncc1 [listing 2 of 2 here]	6.25	CC50 [1]: 6 µM; CC50 [3, 9]: 32 µM
